Experimental data as given in ChEMBL document CHEMBL1127457, “Nonpeptide renin inhibitors with good intraduodenal bioavailability and efficacy in dog” (J Med Chem, 1994).

Key:
Renin [1] = biological target: T1, Renin (Homo sapiens, UniProt P00797); assay: Tested in vitro for its ability to inhibit the human plasma renin; format: cell-free
T1 sequence (P00797 whole entry): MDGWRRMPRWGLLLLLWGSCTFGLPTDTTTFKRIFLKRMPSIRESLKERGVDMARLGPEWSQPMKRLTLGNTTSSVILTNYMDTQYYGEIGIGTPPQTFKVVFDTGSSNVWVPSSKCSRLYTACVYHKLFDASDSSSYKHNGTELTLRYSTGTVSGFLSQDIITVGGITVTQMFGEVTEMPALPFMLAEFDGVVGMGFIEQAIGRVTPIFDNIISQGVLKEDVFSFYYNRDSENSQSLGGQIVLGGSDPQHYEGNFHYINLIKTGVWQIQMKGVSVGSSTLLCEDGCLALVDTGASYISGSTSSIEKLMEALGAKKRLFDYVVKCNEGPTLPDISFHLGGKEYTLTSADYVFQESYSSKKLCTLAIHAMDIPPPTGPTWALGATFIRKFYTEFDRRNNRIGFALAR
Outline: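 IC50 against renin in plasma from the named species (dog, ferret, human, rat); single determination in most cases.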

Renin [2] = biological target: T1, Renin; assay: Tested in vitro for its ability to inhibit the human plasma renin at pH of 7.4; format: cell-free
[3] = Partition coefficient (logD7.4); conditions: octanol/water, pH 7.4
[4] = Partition coefficient (logD6.5); conditions: octanol/water, pH 6.5
[5] = Average area under curve for the compound at 1 mg/kg dose after intravenous administration to rat; conditions: in vivo
[6] = Oral bioavailability in rat; conditions: in vivo, intraduodenal, 10 mg/kg
[7] = Average area under curve for the compound at 10 mg/kg dose after intraduodenal administration to rat; conditions: in vivo
[8] = Average peak plasma concentration of compound after 10 mg/kg intraduodenal administration to rat; conditions: plasma
[9] = Average peak plasma concentration of compound after 1 mg/kg intravenous administration to rat; conditions: plasma

Compound | IC50 (Renin [1]) [nM] | IC50 (Renin [2]) [nM] | logD [3] | logD [4] | further results
CCCC[C@H](O[C@@H](Cc1ccccc1)C(=O)N1CCC(OCOC)CC1)C(=O)N[C@@H](CC1CCCCC1)[C@@H](O)C[C@H](C(=O)NCCC/N=C(/NC)NC#N)C(C)C | – | 1.3 | 4.4 | 4.4 | –
CCCC[C@H](N[C@@H](Cc1ccccc1)C(=O)N1CCC(OCOC)CC1)C(=O)N[C@@H](CC1CCCCC1)[C@@H](O)C[C@H](C(=O)NCCNCCO)C(C)C | 11 | – | – | – | –
CCCC[C@H](O[C@@H](Cc1ccccc1)C(=O)N1CCC(OCOC)CC1)C(=O)N[C@@H](CC1CCCCC1)[C@@H](O)C[C@H](C(=O)NCCNC(=O)OCc1ccccc1)C(C)C | – | 11 | – | – | –
CCCC[C@H](O[C@@H](Cc1ccccc1)C(=O)N1CCC(OCOC)CC1)C(=O)N[C@@H](CC1CCCCC1)[C@@H](O)C[C@H](C(=O)NCCC(=O)OCC)C(C)C | – | 12 | – | – | –
CCCC[C@H](O[C@@H](Cc1ccccc1)C(=O)N1CCC(OCOC)CC1)C(=O)N[C@@H](CC1CCCCC1)[C@@H](O)C[C@H](C(=O)NCCCNc1nnc(N)[nH]1)C(C)C | – | 1.7 | 4.2 | 4.3 | –
CCCC[C@H](O[C@@H](Cc1ccccc1)C(=O)N1CCC(OCOC)CC1)C(=O)N[C@@H](CC1CCCCC1)[C@@H](O)C[C@H](C(=O)NCCCCN1CCOCC1)C(C)C | – | 3.3 | – | – | –
CCCC[C@H](O[C@@H](Cc1ccccc1)C(=O)N1CCC(OCOC)CC1)C(=O)N[C@@H](CC1CCCCC1)[C@@H](O)C[C@H](C(=O)NCCNc1n[nH]c(N)n1)C(C)C | – | 1.1 | 4 | 3.9 | –
CCCC[C@H](O[C@@H](Cc1ccccc1)C(=O)N1CCC(OCOC)CC1)C(=O)N[C@@H](CC1CCCCC1)[C@@H](O)C[C@H](C(=O)NCCCNC(N)=NC#N)C(C)C | – | 1.5 | 4.5 | 4.6 | –
CCCC[C@H](N[C@@H](Cc1ccccc1)C(=O)N1CCC(OCOC)CC1)C(=O)N[C@@H](CC1CCCCC1)[C@@H](O)C[C@H](C(=O)NCC(=O)OCc1ccccc1)C(C)C | 21 | – | – | – | –
CCCC[C@H](O[C@@H](Cc1ccccc1)C(=O)N1CCC(OCOC)CC1)C(=O)N[C@@H](CC1CCCCC1)[C@@H](O)C[C@H](C(=O)NCCNC(N)=NC#N)C(C)C | – | 1.8 | > 5 | > 5 | –
CCCC[C@H](O[C@@H](Cc1ccccc1)C(=O)N1CCC(OCOC)CC1)C(=O)N[C@@H](CC1CCCCC1)[C@@H](O)C[C@H](C(=O)NCCCN)C(C)C | – | 4.5 | 1.8 | 2.4 | –
CCCC[C@H](O[C@@H](Cc1ccccc1)C(=O)N1CCC(OCOC)CC1)C(=O)N[C@@H](CC1CCCCC1)[C@@H](O)C[C@H](C(=O)NCCCCN)C(C)C | – | 4.3 | – | – | –
CCCC[C@H](O[C@@H](Cc1ccccc1)C(=O)N1CCC(OCOC)CC1)C(=O)N[C@@H](CC1CCCCC1)[C@@H](O)C[C@H](C(=O)NCCC(=O)O)C(C)C | 6.8 | – | 2.8 | 1.9 | –
CCCC[C@H](N[C@@H](Cc1ccccc1)C(=O)N1CCC(OCOC)CC1)C(=O)N[C@@H](CC1CCCCC1)[C@@H](O)C[C@H](C(=O)NCC(C)(C)NCCO)C(C)C | 6.3 | – | – | – | AUC [5]: 477 ng·h/mL; bioavailability [6]: 1%; AUC [7]: 66.3 ng·h/mL; Cmax [8]: 80 ng/mL; Cmax [9]: 3480 ng/mL
CCCC[C@H](N[C@@H](Cc1ccccc1)C(=O)N1CCC(OCOC)CC1)C(=O)N[C@@H](CC1CCCCC1)[C@@H](O)C[C@H](C(=O)NCCNc1n[nH]c(N)n1)C(C)C | 6.1 | – | 4.2 | 4.1 | AUC [5]: 318 ng·h/mL; bioavailability [6]: 2%; AUC [7]: 94.8 ng·h/mL; Cmax [8]: 190 ng/mL; Cmax [9]: 810 ng/mL
CCCC[C@H](N[C@@H](Cc1ccccc1)C(=O)N1CCC(OCOC)CC1)C(=O)N[C@@H](CC1CCCCC1)[C@@H](O)C[C@H](C(=O)NCCC(=O)O)C(C)C | 8.4 | – | – | – | –
CCCC[C@H](O[C@@H](Cc1ccccc1)C(=O)N1CCC(OCOC)CC1)C(=O)N[C@@H](CC1CCCCC1)[C@@H](O)C[C@H](C(=O)NCCNC(N)=O)C(C)C | – | 2.8 | – | – | –
CCCC[C@H](O[C@@H](Cc1ccccc1)C(=O)N1CCC(OCOC)CC1)C(=O)N[C@@H](CC1CCCCC1)[C@@H](O)C[C@H](C(=O)NCCCNCCO)C(C)C | – | 6 | 1.8 | 2.5 | –
CCCC[C@H](O[C@@H](Cc1ccccc1)C(=O)N1CCC(OCOC)CC1)C(=O)N[C@@H](CC1CCCCC1)[C@@H](O)C[C@H](C(=O)NCCCNC(C)=O)C(C)C | – | 2.4 | 4.3 | 4.3 | –
CCCC[C@H](O[C@@H](Cc1ccccc1)C(=O)N1CCC(OCOC)CC1)C(=O)N[C@@H](CC1CCCCC1)[C@@H](O)C[C@H](C(=O)NCCCNC(N)=O)C(C)C | – | 2 | – | – | –
CCCC[C@H](O[C@@H](Cc1ccccc1)C(=O)N1CCC(OCOC)CC1)C(=O)N[C@@H](CC1CCCCC1)[C@@H](O)C[C@H](C(=O)NCCNC(C)=O)C(C)C | – | 2.6 | – | – | –
CCCC[C@H](O[C@@H](Cc1ccccc1)C(=O)N1CCC(OCOC)CC1)C(=O)N[C@@H](CC1CCCCC1)[C@@H](O)C[C@H](C(=O)NCCCNC(=O)OCc1ccccc1)C(C)C | – | 4.3 | – | – | –
CCCC[C@H](O[C@@H](Cc1ccccc1)C(=O)N1CCC(OCOC)CC1)C(=O)N[C@@H](CC1CCCCC1)[C@@H](O)C[C@H](C(=O)NCCCNC(=NC#N)SC)C(C)C | 1.3 | – | – | – | –
CCCC[C@H](O[C@@H](Cc1ccccc1)C(=O)N1CCC(OCOC)CC1)C(=O)N[C@@H](CC1CCCCC1)[C@@H](O)C[C@H](C(=O)NCCCNC(N)=S)C(C)C | – | 2.5 | – | – | –
CCCC[C@H](O[C@@H](Cc1ccccc1)C(=O)N1CCC(OCOC)CC1)C(=O)N[C@@H](CC1CCCCC1)[C@@H](O)C[C@H](C(=O)NCC/N=C(\NC#N)SC)C(C)C | – | 9.2 | > 5 | > 5 | –
CCCC[C@H](N[C@@H](Cc1ccccc1)C(=O)N1CCC(OCOC)CC1)C(=O)N[C@@H](CC1CCCCC1)[C@@H](O)C[C@H](C(=O)NCC(C)(C)N)C(C)C | 12 | – | – | – | –
CCCC[C@H](N[C@@H](Cc1ccccc1)C(=O)N1CCC(OCOC)CC1)C(=O)N[C@@H](CC1CCCCC1)[C@@H](O)C[C@H](C(=O)NCC[N+]1([O-])CCOCC1)C(C)C | 8.4 | – | – | – | –
CCCC[C@H](O[C@@H](Cc1ccccc1)C(=O)N1CCC(OCOC)CC1)C(=O)N[C@@H](CC1CCCCC1)[C@@H](O)C[C@H](C(=O)NCc1nn[nH]n1)C(C)C | – | 8.4 | – | – | –

Now from value to compound, other results behind:

IC50 (Renin [1]) [nM] | IC50 (Renin [2]) [nM] | logD [3] | logD [4] | Compound | further results
23 | – | – | – | CCCC[C@H](N[C@@H](Cc1ccccc1)C(=O)N1CCC(OCOC)CC1)C(=O)N[C@@H](CC1CCCCC1)[C@@H](O)C[C@H](C(=O)NCCC(=O)OCc1ccccc1)C(C)C | –
7.9 | – | 3.5 | 2.9 | CCCC[C@H](N[C@@H](Cc1ccccc1)C(=O)N1CCC(OCOC)CC1)C(=O)N[C@@H](CC1CCCCC1)[C@@H](O)C[C@H](C(=O)NCCCNCCO)C(C)C | –
– | 3.1 | 4.4 | 4.5 | CCCC[C@H](O[C@@H](Cc1ccccc1)C(=O)N1CCC(OCOC)CC1)C(=O)N[C@@H](CC1CCCCC1)[C@@H](O)C[C@H](C(=O)NCCNc1noc(N)n1)C(C)C | –
40 | – | > 5 | > 5 | CCCC[C@H](N[C@@H](Cc1ccccc1)C(=O)N1CCC(OCOC)CC1)C(=O)N[C@@H](CC1CCCCC1)[C@@H](O)C[C@H](C(=O)NCCC1CCCCC1)C(C)C | AUC [5]: 82 ng·h/mL; bioavailability [6]: 4%; AUC [7]: 37 ng·h/mL; Cmax [8]: 30 ng/mL; Cmax [9]: 140 ng/mL
– | 4.7 | 3.5 | 2.7 | CCCC[C@H](O[C@@H](Cc1ccccc1)C(=O)N1CCC(OCOC)CC1)C(=O)N[C@@H](CC1CCCCC1)[C@@H](O)C[C@H](C(=O)NCC(C)(C)N)C(C)C | –
9.7 | – | – | – | CCCC[C@H](N[C@@H](Cc1ccccc1)C(=O)N1CCC(OCOC)CC1)C(=O)N[C@@H](CC1CCCCC1)[C@@H](O)C[C@H](C(=O)NCCN)C(C)C | –
17 | – | – | – | CCCC[C@H](N[C@@H](Cc1ccccc1)C(=O)N1CCC(OCOC)CC1)C(=O)N[C@@H](CC1CCCCC1)[C@@H](O)C[C@H](C(=O)NCCNC(=O)OCc1ccccc1)C(C)C | –
– | 2.2 | > 5 | > 5 | CCCC[C@H](O[C@@H](Cc1ccccc1)C(=O)N1CCC(OCOC)CC1)C(=O)N[C@@H](CC1CCCCC1)[C@@H](O)C[C@H](C(=O)NCCNC(N)=S)C(C)C | –
12 | – | 2.8 | 2.3 | CCCC[C@H](N[C@@H](Cc1ccccc1)C(=O)N1CCC(OCOC)CC1)C(=O)N[C@@H](CC1CCCCC1)[C@@H](O)C[C@H](C(=O)NCC(=O)O)C(C)C | –
– | 5.9 | > 5 | > 5 | CCCC[C@H](O[C@@H](Cc1ccccc1)C(=O)N1CCC(OCOC)CC1)C(=O)N[C@@H](CC1CCCCC1)[C@@H](O)C[C@H](C(=O)NCC(C)(C)N1CCOCC1)C(C)C | –
– | 3.9 | – | – | CCCC[C@H](O[C@@H](Cc1ccccc1)C(=O)N1CCC(OCOC)CC1)C(=O)N[C@@H](CC1CCCCC1)[C@@H](O)C[C@H](C(=O)NCCN)C(C)C | –
9.5 | – | 3.3 | 2.7 | CCCC[C@H](N[C@@H](Cc1ccccc1)C(=O)N1CCC(OCOC)CC1)C(=O)N[C@@H](CC1CCCCC1)[C@@H](O)C[C@H](C(=O)NCCCN)C(C)C | –
